# Screening data (PubChem BioAssay)
# Diaph act CS – compounds boosting diaphorase resazurin reduction – biochemical, uHTS, resorufin fluorescence, counter-screen for diaphorase-coupled primary assays, primary screen. Diaphorase/resazurin coupled assay, 16 min; active compounds read high; 1 = vehicle wells, 0 = NADH-free wells. activation factor at 20 µM. 190,000 tested, 0.005% active. AID 1229, 2008;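 active = diaphorase activity raised at least twofold by the compound at 20 µM; inactive = activation factor below 2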
#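 Material: purified diaphorase enzyme from Clostridium kluyveri; Also added: 0.114 mM NADH and 0.1 mM resazurin, final amounts; Doses: single compound dose of 20 µM, 1% DMSO final; Times: 16 min enzyme reaction, ambient temperature; Detection: resorufin fluorescence, excitation 544 nm, emission 590 nm; Measure: increased resorufin signal from activators or reducing compounds.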
# Diaphorase inh – diaphorase inhibitors and chemical oxidizers, primary screen, counter-screen for diaphorase-coupled primary assays, biochemical, uHTS, resorufin fluorescence; diaphorase resazurin-to-resorufin fluorescence, NADH, 16 min; bacterial (C. kluyveri) enzyme, not human; inhibition, % at 20 µM; 190,000 tested, 0.69% active;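 active = primary screen inhibition at 20 µM above a set limit, cut at about 50% in these data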;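 also: plate controls were DMSO with full reaction for no effect and wells lacking NADH for full effect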
#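 Test system: bacterial diaphorase enzyme (C. kluyveri); Quantity: 0.14 U/mL diaphorase, enzyme working solution; Times: reaction incubation of 16 min at room temperature; Measured by: fluorescence of resorufin formed from resazurin, Ex 544/Em 590 nm; Benchmarks: positive control minus NADH, DMSO neutral control.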
# Arbovirus anti – antivirals against arbovirus infection, primary screen, cell-based, full library, 10K replicate subset. inhibition, % at 10 µM. AID 1251, 2008. 200,000 tested, 0.37% active. arbovirus infection cell-based antiviral screen; in the data active = inhibition above about 30%
# G6PDH counter – L. mesenteroides G6PDH inhibitors, counter-screen for G6PDH-coupled screening assays, biochemical, Leuconostoc mesenteroides enzyme; glucose-6-phosphate dehydrogenase [Leuconostoc mesenteroides]; Purified L. mesenteroides G6PDH, diaphorase/resazurin coupled fluorescence, 45 min; inhibition, % at 5 µM; 200,000 tested, 0.12% active; AID 1020, 2008; in the data active = inhibition above about 50%
# HKDC1 inhibitor – HKDC1 hexokinase inhibitors, primary screen, biochemical, fluorescence, uHTS. recombinant HKDC1, G6PDH/diaphorase resazurin coupled fluorescence. 340,000 tested, 0.16% active. inhibition, % at 20 µM. Q2TB90;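 active = inhibition above about 35% when tested at 20 µM, limit read from the data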;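 also: plate controls were DMSO wells with enzyme for no effect and DMSO wells lacking enzyme for full effect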
# Target sequence (Q2TB90 whole entry, looked up): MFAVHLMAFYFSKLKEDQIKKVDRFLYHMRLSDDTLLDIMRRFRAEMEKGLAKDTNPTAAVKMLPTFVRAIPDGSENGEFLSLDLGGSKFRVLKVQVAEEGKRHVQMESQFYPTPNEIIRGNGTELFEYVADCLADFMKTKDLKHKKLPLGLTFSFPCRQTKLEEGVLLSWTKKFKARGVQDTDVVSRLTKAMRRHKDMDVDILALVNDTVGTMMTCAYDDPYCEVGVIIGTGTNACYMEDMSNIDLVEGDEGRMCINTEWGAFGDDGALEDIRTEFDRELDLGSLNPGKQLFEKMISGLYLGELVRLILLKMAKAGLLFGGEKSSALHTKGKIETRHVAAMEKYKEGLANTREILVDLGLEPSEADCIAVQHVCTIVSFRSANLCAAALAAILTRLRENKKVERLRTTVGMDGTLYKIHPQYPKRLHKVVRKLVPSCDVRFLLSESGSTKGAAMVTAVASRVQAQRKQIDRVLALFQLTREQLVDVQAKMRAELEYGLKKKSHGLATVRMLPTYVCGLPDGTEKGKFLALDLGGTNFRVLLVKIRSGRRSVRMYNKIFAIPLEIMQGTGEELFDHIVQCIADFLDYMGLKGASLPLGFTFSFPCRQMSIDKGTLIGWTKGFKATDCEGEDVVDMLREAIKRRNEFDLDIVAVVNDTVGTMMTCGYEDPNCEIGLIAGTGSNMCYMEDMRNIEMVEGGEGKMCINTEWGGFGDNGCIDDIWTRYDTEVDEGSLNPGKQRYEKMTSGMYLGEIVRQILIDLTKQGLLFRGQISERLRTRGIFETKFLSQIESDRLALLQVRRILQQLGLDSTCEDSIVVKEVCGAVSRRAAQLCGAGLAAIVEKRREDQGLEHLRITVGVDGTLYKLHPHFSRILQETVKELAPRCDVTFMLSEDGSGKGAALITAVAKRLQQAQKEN
#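 Assay system: in-house recombinant HK5 (HKDC1) enzyme. Input: HKDC1 at 5 µg/mL. Medium: Tris pH 8.0 buffer with MgCl2, Tween-20, BSA, BME. Dosing: single 20 µM dose. Schedule: 90 min reaction incubation at room temperature, dark. Signal: resazurin-to-resorufin fluorescence via G6PDH and diaphorase coupling, 525/613 nm. Controls: DMSO-enzyme wells negative, buffer-substituted wells positive.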
# * = called active by the depositor; · = no result shown. Compounds with a hit are over-represented: about 0.74% of the library has one in this group of screens.
SMILES,Diaph act CS,Diaphorase inh,Arbovirus anti,G6PDH counter,HKDC1 inhibitor
Cc1cccc(-n2c(=S)[nH]c3c(oc4ccccc43)c2=O)c1,0.4,64*,4,-2,15
Cc1ccc(-n2c(C)nc3oc4ccccc4c(=O)c3c2=O)cc1,0.4,56*,3,15,10
CCc1ccc(S(=O)(=O)c2ccc(-n3nc(C)cc3N)cc2)cc1,0.9,6,33*,-3,-4
CCCCCCCCCCCCCCCCn1cc[n+](CC(C)=O)c1,3*,-201,-32,4,4
COc1cc(OC)c(NS(=O)(=O)c2c(C(=O)N3CCCCC3)c(C)n(C)c2C)cc1Cl,·,·,·,·,-4
COc1ccc(CCNC(=O)c2ccc3c(SCC(=O)O)c4c(nc3c2)CCCC4)cc1OC,0.3,68*,12,2,6
CN=c1scc(-c2cccs2)n1/N=C/c1ccccc1O,0.8,19,22,-2,4
COC(=O)c1ccccc1N/C=C1\CCc2c(c(C)nn2-c2ccccn2)C1=O,0.3,74*,-5,26,-1
O=C(NC1CCCCC1)C(c1ccc(O)c(O)c1)N(C(=O)Cn1nnc2ccccc21)c1cccc(O)c1 (stereo not drawn),0.4,56*,-5,17,-4
O=C(N/N=C/c1cc(Br)ccc1O)c1ccncc1,·,·,·,·,-26
NNC(=O)c1cc(O)c(O)c(O)c1,0.4,65*,-4,9,14
O=C(NC1CCCCC1)Oc1cccc2ccccc12,0.7,28,-3,52*,4
COc1ccccc1N1C(=N)S/C(=C\c2ccc(-c3ccccc3C(=O)O)o2)C1=O,0.7,34,5,2,6
Oc1ccc(-c2cnns2)c(O)c1,0.9,10,1,3,45*
Cn1c(-c2ccccc2)cc(=O)c2ccccc21,0.9,9,6,-18,-6
Cc1ccc(/C=N/n2c(-c3ccncc3)n[nH]c2=S)cc1,0.4,60*,10,5,-9
CCOc1ccc(C(=O)Nc2cc(NC(=O)c3ccc(OCC)c(Cl)c3)cc(C(=O)O)c2)cc1Cl,0.8,18,88*,14,-9
Cc1cc(C(=O)N2CCc3c([nH]c4ccccc34)C2c2c(F)cccc2Cl)no1 (stereo not drawn),0.4,57*,17,1,-6
O=C(CSc1nnnn1-c1ccc(F)cc1)c1ccc(O)c(O)c1,0.5,50*,-14,14,-6
Cc1ccc(NC2c3ncccc3C(=O)N2C2CCCCC2)cc1C (stereo not drawn),0.8,20,40*,0,14
O=c1c(-c2ccc(Cl)cc2)c[nH]n1-c1ccccc1,·,·,·,·,-1
Cc1ccc(SC2=C(C(=O)O)CCCC2)cc1,·,·,·,·,-5
O=c1cc(O)c2sc(Nc3cccc(C(F)(F)F)c3)nc2[nH]1,0.3,66*,10,16,22
COc1cc(NC(=O)c2ccc(Br)o2)ccc1NC(=O)c1ccccc1Cl,0.8,16,-12,-4,13
Cc1ccc(CNC(=O)CN(c2ccc(Cl)cc2)S(C)(=O)=O)cc1,·,·,·,·,-7
SMILES,Diaph act CS,Diaphorase inh,Arbovirus anti,G6PDH counter,HKDC1 inhibitor
O=c1cc(-c2ccccc2F)nc(-c2ccccc2F)o1,0.9,7,-9,3,2
Cc1cc(-c2n[nH]c(=S)n2/N=C/c2cc([N+](=O)[O-])ccc2Cl)n[nH]1,0.5,50*,6,10,-1
CCN(C(=O)C(C)Sc1ccc(S(=O)(=O)N2CCOCC2)cn1)c1ccccc1 (stereo not drawn),·,·,·,·,3
COc1cccc(CNc2ccc(N3CCCCC3)cc2)c1OC,0.4,60*,-15,13,10
CCCCn1c(NC(=O)c2ccco2)c(S(=O)(=O)c2ccc(C)cc2)c2nc3ccccc3nc21,0.3,69*,-14,38,8
O=C(Nc1nc2ccccc2s1)c1cc(-c2ccccc2)nn1-c1ccccc1,0.9,7,49*,13,16
O=C(COC(=O)c1cc(S(=O)(=O)N2CCc3ccccc3C2)ccc1Cl)NCc1ccco1,0.5,52*,2,1,8
N#Cc1cccc(N=Cc2c(O)ccc3ccccc23)c1,0.6,36,12,62*,32
O=C(Nc1ccc(S(=O)(=O)Nc2nccs2)cc1)c1ccc(=O)[nH]c1,0.8,18,2,10,-1
CCCCc1ccc(-c2csc(/C(C#N)=C\c3ccc(C)o3)n2)cc1,0.7,26,4,1,6
CC(=C/c1ccccc1)/C=N/n1c(-c2ccco2)n[nH]c1=S,0.6,42,12,-5,8
CSC(=NCc1cccnc1)NS(=O)(=O)c1cccs1,0.3,74*,1,2,2
CSc1nc(-c2ccco2)nn1S(=O)(=O)c1ccc(C)cc1,0.4,58*,1,2,0
Cc1cccn2c(=S)[nH]nc12,·,·,·,·,-2
O=C(Nc1nc(-c2ccccc2)cs1)C1COc2ccccc2O1 (stereo not drawn),0.9,14,9,8,1
CCCN1CCC(=O)N([C@H](CSc2ccc(OC)cc2)c2ccccc2)CC1,·,·,·,·,0
CS(=O)(=O)NC1c2cccc3cccc(c23)C1N1CCOCC1 (stereo not drawn),0.9,12,0,-3,-7
COc1ccccc1C(=O)NCCC(=O)N1CCCC(C(F)(F)F)C1 (stereo not drawn),·,·,·,·,-5
COc1ccc(NC(=O)CN(c2ccccc2)S(=O)(=O)N(C)C)cc1Cl,0.3,68*,-3,-4,-4
O=C(Cc1cccc2ccccc12)Nc1ccccc1,·,·,·,·,-5
C=CCN(C(=O)c1cccc(N2C(=O)C3CC=CC(C)C3C2=O)c1)c1ccccc1 (stereo not drawn),0.8,17,30*,5,-5
Cc1cccc(N2CCN(S(=O)(=O)c3ccc(Cl)nc3)CC2C)c1 (stereo not drawn),·,·,·,·,-1
CCC(CC)N1CCN(CC2CC=CCC2)CC1 (stereo not drawn),0.8,23,-6,0,-8
Cc1ccc(S(=O)(=O)c2cc(Nc3ccccc3)ccc2O)cc1,·,·,·,·,5
Cc1ccc2[nH]c3c(c2c1)CCc1cn[nH]c1-3,0.3,70*,-31,-45,20
CC(C)CC1(C)N=C(c2ccccc2)C(=S)N1 (stereo not drawn),1,-2,4,12,-5
COc1ccc(CCNC(=O)c2ccc3c(=O)n(Cc4ccco4)c(=S)[nH]c3c2)cc1OC,0.5,51*,-3,1,-2
CC(C)(C)C1=CC(=O)C(N2CCOCC2)=CC1=O,0.7,32,-42,55*,14
